In brackets after ≈: the same amount, converted by molar mass. Activity calls are given as the source filed them. No cut-off for these calls is given here.
Key:
[1] = tested on: Trypanosoma cruzi; assay: Trypanocidal activity against Trypanosoma cruzi Sylvio X10/7 intracellular amastigotes forms assessed as inhibition of maximum parasite growth measured every 24 hrs for 96 hrs by time-kill assay relative to control; assay type: functional
[2] = tested on: Trypanosoma cruzi; assay: Trypanocidal activity against Trypanosoma cruzi Sylvio X10/7 intracellular amastigotes forms measured every 24 hrs for 96 hrs by time-kill assay; assay type: functional
[3] = tested on: Trypanosoma cruzi; assay: Antitrypanosomal activity against bloodstream trypomastigote stage of Trypanosoma cruzi Y measured after 2 hrs by light microscopic analysis; assay type: functional, organism-based
How it was run: (§1)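 Y strain bloodstream trypomastigotes from heart puncture of infected mice, at 5x10⁶/mL in RPMI 1640 with 5% FBS. Incubated at 37℃ with 0–50 µM for 2 or 24 h. […] Mean ± SD.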

[4] = tested on: Trypanosoma cruzi; assay: Antitrypanosomal activity against Trypanosoma cruzi Tulahuen trypomastigote forms infected in mouse L929 cells assessed as reduction in parasite load after 96 hrs by beta-galactosidase reporter gene assay; assay type: functional, organism-based; conditions: L929, 96 h
How it was run: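 L929 cells infected 2 h with tissue culture-derived Tulahuen β-galactosidase trypomastigotes (10:1 parasite/host cell), rinsed with saline, and left 48 h at 37℃. Increasing non-toxic concentrations applied for 96 h. Absorbance read at 570 nm, % growth inhibition versus untreated cells, EC50 derived; mean ± SD. DMSO not above 0.6 %.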

[5] = Selectivity index, ratio of LC50 for mouse L929 cells by light microscopic analysis to EC50 for Trypanosoma cruzi Tulahuen trypomastigote forms; assay type: toxicity; conditions: read-out: Selectivity Index
[6] = tested on: Trypanosoma cruzi; assay: Antitrypanosomal activity against bloodstream trypomastigote stage of Trypanosoma cruzi Y measured after 24 hrs by light microscopic analysis; assay type: functional, organism-based; how it was run: as §1
[7] = Cytotoxicity against mouse L929 cells assessed as reduction in cell viability after 96 hrs by light microscopic analysis; assay type: cell-based; conditions: read-out: LC50
How it was run: (§2)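 L929 fibroblasts (4x10^3 cells/well) in RPMI 1640 with 10% FBS, incubated at 37°C with increasing concentrations for 96 h. Viability was read with AlamarBlue (6 h incubation, absorbance at 600 nm) and confirmed by light microscopy.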

[8] = tested on: Trypanosoma cruzi; assay: Antitrypanosomal activity against Trypanosoma cruzi Tulahuen trypomastigote forms infected in mouse L929 cells assessed as reduction in infection level at 10 to 12 uM after 96 hrs by beta-galactosidase reporter gene assay relative to control; assay type: functional; design: scale not given: the % may be the effect or the level left
How it was run: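 L929 cells infected 2 h with tissue culture-derived β-galactosidase-expressing Tulahuen trypomastigotes at 10:1 parasite/host cell ratio, rinsed, and held 48 h at 37℃. Single fixed concentration (10-12 µM) then applied, 96 h. Absorbance read at 570 nm; growth inhibition expressed relative to untreated cells. DMSO not above 0.6 %.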

[9] = Cytotoxicity against mouse L929 cells assessed as reduction in cell viability after 96 hrs by Alamarblue assay; assay type: cell-based; conditions: read-out: LC50; how it was run: as §2
[10] = Selectivity index, ratio of LC50 for mouse L929 cells by Alamarblue assay to EC50 for Trypanosoma cruzi Tulahuen trypomastigote forms; assay type: toxicity; conditions: read-out: Selectivity Index
[11] = Cytotoxicity against Swiss Webster mouse cardiac cells assessed as reduction in cell viability after 24 hrs by light microscopic analysis; assay type: cell-based, Cardiac Muscle Cell; conditions: read-out: LC50
How it was run: (§3)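 Primary cardiac cells from Swiss Webster mouse embryos, cultured at 37°C in DMEM with 5% FBS, CaCl2, glutamine and chick embryo extract. Uninfected cultures were exposed to increasing concentrations for 24 h. Viability was read with PrestoBlue (5 h incubation, absorbance at 570 nm) and checked by light microscopy for morphology.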

[12] = Selectivity index, ratio of LC50 for Swiss Webster mouse cardiac cells by light microscopic analysis to EC50 for bloodstream trypomastigote stage of Trypanosoma cruzi Y measured after 24 hrs; assay type: toxicity; conditions: read-out: Selectivity Index
How it was run: (§4)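 The ratio is cardiac-cell LC50 (24 h) over the 24 h EC50 against Y-strain bloodstream trypomastigotes. Trypomastigotes (5x10^6/mL) were exposed to 0-50 µM at 37°C in RPMI with 5% FBS. Surviving parasites were counted in a Neubauer chamber, and the EC50 is the concentration halving the parasite number.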

[13] = Cytotoxicity against Swiss Webster mouse cardiac cells assessed as reduction in cell viability after 24 hrs by prestoblue assay; assay type: cell-based, Cardiac Muscle Cell; conditions: read-out: LC50; how it was run: as §3
[14] = Selectivity index, ratio of LC50 for Swiss Webster mouse cardiac cells by prestoblue assay to EC50 for bloodstream trypomastigote stage of Trypanosoma cruzi Y measured after 24 hrs; assay type: toxicity; conditions: read-out: Selectivity Index; how it was run: as §4
[15] = tested on: Trypanosoma cruzi; assay: Antitrypanosomal activity against bloodstream trypomastigote stage of Trypanosoma cruzi Y infected in Swiss Webster mouse assessed as reduction in parasitemia at 20 mg/kg, ip administered daily on day 5 to 9 post infection relative to control; assay type: functional
How it was run: (§5)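 Male Swiss Webster mice (18–20 g) infected i.p. with 10^4 Y strain bloodstream trypomastigotes. Treatment given days 5–9 post infection: test compound i.p. 5–20 mg/kg/day (0.1 mL, DMSO then 20% Trappsol) or Bz 100 mg/kg/day p.o. (3% Tween 80 in water). Controls infected, vehicle only. Parasitemia counted by Pizzi-Brener in 5 µL tail blood; mortality checked daily to 30 days post treatment.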

[16] = tested on: Trypanosoma cruzi; assay: Antitrypanosomal activity against bloodstream trypomastigote stage of Trypanosoma cruzi Y infected in Swiss Webster mouse assessed as reduction in parasitemia at 5 mg/kg, ip administered daily on day 5 to 9 post infection relative to control; assay type: functional; how it was run: as §5
[17] = tested on: Trypanosoma cruzi; assay: Antitrypanosomal activity against bloodstream trypomastigote stage of Trypanosoma cruzi Y infected in Swiss Webster mouse assessed as increase in mouse survival at 5 to 20 mg/kg, ip administered daily on day 5 to 9 measured daily until 30 days post dose relative to control; assay type: functional, organism-based; how it was run: as §5
[18] = tested on: Trypanosoma cruzi; assay: Antitrypanosomal activity against bloodstream trypomastigote stage of Trypanosoma cruzi Y infected in Swiss Webster mouse assessed as reduction in parasitemia at 10 mg/kg, ip administered daily on day 5 to 9 post infection relative to control; assay type: functional; how it was run: as §5
[19] = target: Sterol 14-alpha demethylase (Trypanosoma cruzi (strain CL Brener)) (UniProt Q7Z1V1); assay: Inhibition of recombinant Trypanosoma cruzi Tulahuen CYP51 expressed in Escherichia coli JM109 cell membranes assessed as residual activity at 0.0005 uM by fluorescence based analysis (reference value: 100%)
How it was run: (§6)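 Fluorescence-based functional assay using recombinant T. cruzi (Tulahuen) CYP51. […] Residual activity was measured across a concentration series and fitted to a curve to give the IC50.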

[20] = target: Sterol 14-alpha demethylase (Trypanosoma cruzi (strain CL Brener)) (UniProt Q7Z1V1); assay: Inhibition of recombinant Trypanosoma cruzi Tulahuen CYP51 expressed in Escherichia coli JM109 cell membranes assessed as residual activity at 0.5 uM by fluorescence based analysis (reference value: 100%); how it was run: as §6
[21] = target: Sterol 14-alpha demethylase (Trypanosoma cruzi (strain CL Brener)) (UniProt Q7Z1V1); assay: Inhibition of recombinant Trypanosoma cruzi Tulahuen CYP51 expressed in Escherichia coli JM109 cell membranes assessed as residual activity at 0.17 uM by fluorescence based analysis (reference value: 100%); how it was run: as §6
[22] = target: Sterol 14-alpha demethylase (Trypanosoma cruzi (strain CL Brener)) (UniProt Q7Z1V1); assay: Inhibition of recombinant Trypanosoma cruzi Tulahuen CYP51 expressed in Escherichia coli JM109 cell membranes assessed as residual activity at 0.00165 uM by fluorescence based analysis (reference value: 100%); how it was run: as §6
[23] = target: Sterol 14-alpha demethylase (Trypanosoma cruzi (strain CL Brener)) (UniProt Q7Z1V1); assay: Inhibition of recombinant Trypanosoma cruzi Tulahuen CYP51 expressed in Escherichia coli JM109 cell membranes assessed as residual activity at 0.05 uM by fluorescence based analysis (reference value: 100%); how it was run: as §6
[24] = target: Sterol 14-alpha demethylase (Trypanosoma cruzi (strain CL Brener)) (UniProt Q7Z1V1); assay: Inhibition of recombinant Trypanosoma cruzi Tulahuen CYP51 expressed in Escherichia coli JM109 cell membranes assessed as residual activity at 0.005 uM by fluorescence based analysis (reference value: 100%); how it was run: as §6
[25] = target: Sterol 14-alpha demethylase (Trypanosoma cruzi (strain CL Brener)) (UniProt Q7Z1V1); assay: Inhibition of recombinant Trypanosoma cruzi Tulahuen CYP51 expressed in Escherichia coli JM109 cell membranes assessed as residual activity at 0.0165 uM by fluorescence based analysis (reference value: 100%); how it was run: as §6

Sterol 14-alpha demethylase (Trypanosoma cruzi (strain CL Brener)), sequence (Q7Z1V1 whole entry, looked up): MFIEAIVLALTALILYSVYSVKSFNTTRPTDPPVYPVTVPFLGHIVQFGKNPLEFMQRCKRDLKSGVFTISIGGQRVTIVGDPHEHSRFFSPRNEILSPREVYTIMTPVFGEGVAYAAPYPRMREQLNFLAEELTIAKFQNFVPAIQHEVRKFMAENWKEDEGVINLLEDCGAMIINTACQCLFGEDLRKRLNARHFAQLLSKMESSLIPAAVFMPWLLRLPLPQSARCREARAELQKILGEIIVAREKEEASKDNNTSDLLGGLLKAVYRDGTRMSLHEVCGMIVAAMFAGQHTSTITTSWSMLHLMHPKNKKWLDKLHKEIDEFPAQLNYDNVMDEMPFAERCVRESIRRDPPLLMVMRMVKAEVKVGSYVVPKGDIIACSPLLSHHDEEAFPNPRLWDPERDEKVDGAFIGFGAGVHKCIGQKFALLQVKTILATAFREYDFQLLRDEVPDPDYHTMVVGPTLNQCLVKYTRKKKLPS

CC1CS(=O)(=O)CCN1/N=C/c1ccc([N+](=O)[O-])o1 (stereo unspecified) [NIFURTIMOX]
Imax [1]: 103% | MIC [2]: 5 µM (≈ 1.44 µg/mL)

COc1cc([C@H]2S[C@@H](C)C(=O)Nc3[nH]nc(C)c32)ccc1OCc1ccc(Cl)cc1
EC50 [3]: > 50 µM | EC50 [4]: 10.8 µM | selectivity ratio [5]: 4.7 | EC50 [6]: 39.4 µM | CC50 at 96 h [7]: 50.6 µM | Activity [8]: 53.94% | CC50 at 96 h [9]: 50.6 µM | selectivity ratio [10]: 4.7

CCCOc1ccc([C@H]2S[C@@H](C)C(=O)Nc3[nH]nc(C)c32)cc1
Activity [8]: 0%

Cc1n[nH]c2c1[C@@H](c1ccc(OCc3ccc(Cl)cc3)cc1)S[C@@H](C)C(=O)N2
Activity [8]: 14.88%

Cc1ccccc1COc1ccc([C@H]2S[C@@H](C)C(=O)Nc3[nH]nc(C)c32)cc1
CC50 at 24 h [11]: > 200 µM | EC50 [3]: > 50 µM | selectivity ratio at 24 h [12]: > 5.2 | EC50 [4]: 2.2 µM | selectivity ratio [5]: 50.4 | EC50 [6]: 38.6 µM | CC50 at 96 h [7]: 111 µM | CC50 at 24 h [13]: > 200 µM | Activity [8]: 69.14% | selectivity ratio at 24 h [14]: > 5.2 | CC50 at 96 h [9]: 111 µM | selectivity ratio [10]: 50.4

Cc1cccc(COc2ccc([C@H]3S[C@@H](C)C(=O)Nc4[nH]nc(C)c43)cc2)c1
CC50 at 24 h [11]: 66 µM | EC50 [3]: > 50 µM | Activity [15]: inactive | selectivity ratio at 24 h [12]: 3.2 | EC50 [4]: 2.7 µM | Activity [16]: inactive | Activity [17]: inactive | selectivity ratio [5]: 36.6 | EC50 [6]: 20.6 µM | CC50 at 96 h [7]: 98.9 µM | CC50 at 24 h [13]: 66 µM | Activity [8]: 89.25% | Activity [18]: inactive | selectivity ratio at 24 h [14]: 3.2 | CC50 at 96 h [9]: 98.9 µM | selectivity ratio [10]: 36.6

COc1cc([C@H]2S[C@@H](C)C(=O)Nc3[nH]nc(C)c32)ccc1OCc1ccccc1Cl
Activity [8]: 27.88%

COc1cc([C@H]2S[C@@H](C)C(=O)Nc3[nH]nc(C)c32)ccc1OCc1cccc(C)c1
Activity [8]: 25.05%

Cc1n[nH]c2c1[C@@H](c1ccc(OC(C)C)cc1)S[C@@H](C)C(=O)N2
Activity [8]: 0%

Cc1ccc(COc2ccc([C@H]3S[C@@H](C)C(=O)Nc4[nH]nc(C)c43)cc2)cc1
Activity [8]: 0%

COc1cc([C@H]2S[C@@H](C)C(=O)Nc3[nH]nc(C)c32)ccc1OCc1ccccc1C
Activity [8]: 16.43%

Cc1n[nH]c2c1[C@@H](c1ccc(OCc3ccc(F)cc3)cc1)S[C@@H](C)C(=O)N2
Activity [8]: 32.42%

C=CCOc1ccc([C@H]2S[C@@H](C)C(=O)Nc3[nH]nc(C)c32)cc1
Activity [8]: 0%

COc1cc([C@H]2S[C@@H](C)C(=O)Nc3[nH]nc(C)c32)ccc1OCc1ccccc1
Activity [8]: 12.02%

COc1cc([C@H]2S[C@@H](C)C(=O)Nc3[nH]nc(C)c32)ccc1OCc1cccc(Cl)c1
Activity [8]: 39.94%

COc1cc([C@H]2S[C@@H](C)C(=O)Nc3[nH]nc(C)c32)ccc1OCc1ccc(C)cc1
Activity [8]: 1.98%

CC[C@@H]([C@H](C)O)n1ncn(-c2ccc(N3CCN(c4ccc(OC[C@@H]5CO[C@@](Cn6cncn6)(c6ccc(F)cc6F)C5)cc4)CC3)cc2)c1=O
Activity [19]: 100% | Activity [20]: 0% | Activity [21]: 0% | Activity [22]: 98.4% | Activity [23]: 32% | Activity [24]: 92.8% | Activity [25]: 71.9%

Cc1n[nH]c2c1[C@@H](c1ccc(OCc3ccccc3F)cc1)S[C@@H](C)C(=O)N2
CC50 at 24 h [11]: > 200 µM | EC50 [3]: > 50 µM | selectivity ratio at 24 h [12]: > 4 | EC50 [4]: 5.3 µM | selectivity ratio [5]: > 38 | EC50 [6]: > 50 µM | CC50 at 96 h [7]: > 200 µM | CC50 at 24 h [13]: > 200 µM | Activity [8]: 63.64% | selectivity ratio at 24 h [14]: > 4 | CC50 at 96 h [9]: > 200 µM | selectivity ratio [10]: > 38

Cc1n[nH]c2c1[C@@H](c1ccc(OCc3cccc(F)c3)cc1)S[C@@H](C)C(=O)N2
CC50 at 24 h [11]: 94 µM | EC50 [3]: > 50 µM | selectivity ratio at 24 h [12]: 3.71 | EC50 [4]: 5.32 µM | selectivity ratio [5]: 19.4 | EC50 [6]: 47 µM | CC50 at 96 h [7]: 103 µM | CC50 at 24 h [13]: 94 µM | Activity [8]: 70.68% | selectivity ratio at 24 h [14]: 3.71 | CC50 at 96 h [9]: 103 µM | selectivity ratio [10]: 19.4

Reference: ChEMBL document CHEMBL4196064, “Identification of Pyrazolo[3,4-e][1,4]thiazepin based CYP51 inhibitors as potential Chagas disease therapeutic alternative: In vitro and in vivo evaluation, binding mode prediction and SAR exploration” (Eur J Med Chem, 2018)
